# pEC50: −log10 of the molar value. Calls of active or inactive are those of the source. The calls are words filed in the database; no cut-off is given here.
# Tested on: Cystic fibrosis transmembrane conductance regulator (Homo sapiens), P13569 [N1303K]
# Experiment: Potentiation of CFTR N1303K mutant (unknown origin) expressed in human 16HBE14o- cells assessed as increase in VX-770-stimulated chloride current in presence of forskolin by short circuit method
# Format: cell-based
# Conditions: filed as activator
# Method in brief: (§1)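 Gene-edited 16HBE14o- cells grown on permeable supports; short-circuit current at 37 °C with a chloride gradient in Hepes-buffered solutions. Sequential additions: 20 μM forskolin, 5 μM VX-770, 10 μM test compound, then 10 μM CFTRinh-172. Change in current (ΔIsc) reported as mean ± S.E.M., n = 3.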
# Sequence of Cystic fibrosis transmembrane conductance regulator (Homo sapiens), P13569 [N1303K] (P13569 whole entry N1303K): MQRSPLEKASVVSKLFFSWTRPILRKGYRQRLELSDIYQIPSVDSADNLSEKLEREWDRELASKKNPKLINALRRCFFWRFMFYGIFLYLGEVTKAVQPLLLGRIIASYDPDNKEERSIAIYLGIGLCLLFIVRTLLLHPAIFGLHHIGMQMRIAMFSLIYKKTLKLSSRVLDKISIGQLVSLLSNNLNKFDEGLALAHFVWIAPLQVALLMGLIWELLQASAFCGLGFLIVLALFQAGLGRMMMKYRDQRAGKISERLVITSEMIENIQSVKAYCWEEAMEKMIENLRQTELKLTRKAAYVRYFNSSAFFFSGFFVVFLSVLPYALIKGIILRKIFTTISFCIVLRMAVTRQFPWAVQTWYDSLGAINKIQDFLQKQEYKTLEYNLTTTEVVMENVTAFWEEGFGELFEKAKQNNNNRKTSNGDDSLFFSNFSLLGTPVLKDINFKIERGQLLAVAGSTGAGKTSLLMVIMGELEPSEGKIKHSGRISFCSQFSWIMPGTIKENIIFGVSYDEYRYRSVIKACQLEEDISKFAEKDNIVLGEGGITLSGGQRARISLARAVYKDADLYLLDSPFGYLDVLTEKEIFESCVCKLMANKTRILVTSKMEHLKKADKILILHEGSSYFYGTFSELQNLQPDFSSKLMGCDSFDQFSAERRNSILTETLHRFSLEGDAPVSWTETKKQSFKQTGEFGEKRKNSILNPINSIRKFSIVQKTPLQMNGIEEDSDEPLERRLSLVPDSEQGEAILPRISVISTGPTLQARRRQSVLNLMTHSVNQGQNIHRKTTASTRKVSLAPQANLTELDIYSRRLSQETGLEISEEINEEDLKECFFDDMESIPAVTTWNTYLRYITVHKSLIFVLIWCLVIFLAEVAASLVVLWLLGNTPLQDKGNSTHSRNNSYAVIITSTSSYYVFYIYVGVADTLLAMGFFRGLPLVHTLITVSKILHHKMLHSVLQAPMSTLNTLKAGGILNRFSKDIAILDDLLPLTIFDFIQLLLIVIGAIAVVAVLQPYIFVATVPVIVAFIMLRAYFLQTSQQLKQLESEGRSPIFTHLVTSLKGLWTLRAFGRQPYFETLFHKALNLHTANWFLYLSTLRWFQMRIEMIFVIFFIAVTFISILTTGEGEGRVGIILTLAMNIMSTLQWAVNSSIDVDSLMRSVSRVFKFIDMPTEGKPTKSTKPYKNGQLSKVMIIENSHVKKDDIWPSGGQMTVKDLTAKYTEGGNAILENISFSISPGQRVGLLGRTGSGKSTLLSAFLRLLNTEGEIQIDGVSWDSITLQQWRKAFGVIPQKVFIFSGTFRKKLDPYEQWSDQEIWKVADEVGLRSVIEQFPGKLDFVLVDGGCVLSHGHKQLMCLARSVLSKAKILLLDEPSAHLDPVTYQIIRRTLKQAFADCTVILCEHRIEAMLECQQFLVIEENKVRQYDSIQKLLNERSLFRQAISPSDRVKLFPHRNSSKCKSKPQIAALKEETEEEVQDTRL
row,SMILES,Activity
1,COc1ccc2[nH]c3c(c2c1)CCNC31CCN(Cc2cc(F)c(F)cc2F)CC1,Active

# Tested on: 16HBE14o-
# Experiment: Potentiation of CFTR I1234del mutant (unknown origin) expressed in human 16HBE14o- cells assessed as increase in VX-770-stimulated chloride current in presence of forskolin by short circuit method
# Format: cell-based
# Conditions: filed as activator
# Method in brief: as §1
row,SMILES,Activity
1,COc1ccc2[nH]c3c(c2c1)CCNC31CCN(Cc2cc(F)c(F)cc2F)CC1,Active

# Tested on: Cystic fibrosis transmembrane conductance regulator (Homo sapiens), P13569 [R347P]
# Sequence (P13569 whole entry R347P): as the sequence (P13569 whole entry N1303K) above, with R347P, K1303N counted along it
# Experiment: Potentiation of CFTR R347P mutant (unknown origin) expressed in rat FRT cells assessed as effect on VX-770-stimulated chloride current in presence of forskolin by short circuit method
# Format: cell-based
# Conditions: not given
# Method in brief: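 R347P-CFTR FRT cells, corrected with 3 μM VX-661 for 18–24 h. Short-circuit current at 37 °C in HCO3-buffered solutions with a chloride gradient. Basolateral membrane permeabilized with 250 μg/ml amphotericin B. Sequential additions: 20 μM forskolin, 5 μM VX-770, 20 μM test compound, then 10 μM CFTRinh-172.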
row,SMILES,Activity
1,COc1ccc2[nH]c3c(c2c1)CCNC31CCN(Cc2cc(F)c(F)cc2F)CC1,inactive

# Tested on: Cystic fibrosis transmembrane conductance regulator (Homo sapiens), P13569 [N1303K]
# Experiment: (§2) Potentiation of CFTR N1303K mutant (unknown origin) expressed in rat FRT cells assessed as increase in VX-770-stimulated chloride current in presence of forskolin by short circuit method
# Format: cell-based
# Conditions: not given
# Method in brief: (§3)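 FRT cells stably expressing the mutant CFTR, corrected with 3 μM VX-661 for 18–24 hours, then grown on permeable supports. Short-circuit current at 37 °C in HCO3-buffered solutions with a chloride gradient. Basolateral membrane permeabilized with 250 μg/ml amphotericin B. Additions: 20 μM forskolin, 5 μM VX-770, test compound at a range of concentrations, then 10 μM CFTRinh-172. Concentration dependence n=3, mean ± S.E.M.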
row,SMILES,Activity
1,COc1ccc2[nH]c3c(c2c1)CCN[C@@]31CCN2Cc3ccccc3C[C@H]2C1 (racemic),inactive
2,COc1ccc2[nH]c3c(c2c1)CCNC31CCN(Cc2ccc(C(C)(C)C)cc2)CC1,inactive
3,COc1ccc2[nH]c3c(c2c1)CCNC31CCN(Cc2ccc(F)cc2F)C1 (configuration not stated),inactive
4,COc1ccc2[nH]c3c(c2c1)CCNC31CCNCC1,inactive
5,COc1ccc2c(c1)c1c(n2C)C2(CCN(Cc3ccc(F)cc3F)CC2)NCC1,inactive
6,COc1ccc2[nH]cc(CCNC3CCN(Cc4ccccc4)CC3)c2c1,inactive
7,COc1ccc2[nH]c3c(c2c1)CCNC31CCCN(Cc2ccc(F)cc2F)C1 (configuration not stated),inactive

# Target: Cystic fibrosis transmembrane conductance regulator (Homo sapiens, UniProt P13569, N1303K)
# Sequence (P13569 whole entry N1303K): as the sequence (P13569 whole entry N1303K) above
# Experiment: as §2
# Format: cell-based
# Conditions: not given
# Method in brief: as §3
row,SMILES,pEC50
1,COc1ccc2[nH]c3c(c2c1)CCNC31CCN(C(C)c2ccccc2)CC1 (configuration not stated),4.70
2,Fc1ccc(CN2CCC3(CC2)NCCc2c3[nH]c3ccc(Br)cc23)c(F)c1,4.68
3,COc1ccc2[nH]c3c(c2c1)CCNC31CCN(Cc2ccccc2Cl)CC1,5.66
4,COc1ccc2[nH]c3c(c2c1)CCNC31CCN(Cc2cc(F)cc(Cl)c2)CC1,5.60
5,COc1ccc2[nH]c3c(c2c1)CCNC31CCN(Cc2ccc(F)cc2F)CC1,5.70
6,COc1ccc2[nH]c3c(c2c1)CCNC31CCN(Cc2ccco2)CC1,4.79
7,COc1ccc2[nH]c3c(c2c1)CCNC31CCN(Cc2cccnc2)CC1,4.77
8,COc1ccc2[nH]c3c(c2c1)CCNC31CCN(Cc2ccccc2)CC1,4.90
9,COc1ccc2[nH]c3c(c2c1)CCNC31CCN(Cc2ccc(Cl)cc2Cl)CC1,5.74
10,COc1ccc2[nH]c3c(c2c1)CCNC31CCN(Cc2ccc(F)c(F)c2)CC1,4.96
11,COc1ccc2[nH]c3c(c2c1)CCNC31CCN(Cc2ccc(Br)cc2F)CC1,5.80
12,COc1ccc2[nH]c3c(c2c1)CCNC31CCN(Cc2ccc(Br)c(F)c2)CC1,5.74
13,COc1ccc2[nH]c3c(c2c1)CCNC31CCN(Cc2c(F)ccc(Cl)c2F)CC1,5.35
14,COc1ccc2[nH]c3c(c2c1)CCNC31CCN(Cc2cccc(F)c2F)CC1,4.87
15,COc1ccc2[nH]c3c(c2c1)CCNC31CCN(Cc2ccc([N+](=O)[O-])cc2F)CC1,5.23
16,COc1ccc2[nH]c3c(c2c1)CCNC31CCN(Cc2cc(F)ccc2F)CC1,4.95
17,COc1ccc2[nH]c3c(c2c1)CCNC31CCN(Cc2cc(Cl)ccc2[N+](=O)[O-])CC1,5.15
18,Fc1ccc(CN2CCC3(CC2)NCCc2c3[nH]c3ccccc23)c(F)c1,5.09
19,COc1ccc2[nH]c3c(c2c1)CCNC31CCCN(Cc2ccc(F)cc2F)CC1 (configuration not stated),4.70
20,COc1ccc2[nH]c3c(c2c1)CCNC31CCN(Cc2ccccn2)CC1,4.94
21,COc1ccc2[nH]c3c(c2c1)CCNC31CCN(Cc2cc(F)cc(F)c2)CC1,4.95

# Tested on: not listed separately
# Experiment: Potentiation of CFTR I1234del mutant (unknown origin) expressed in rat FRT cells assessed as increase in VX-770-stimulated chloride current in presence of forskolin by short circuit method
# Format: cell-based
# Conditions: Homo sapiens
# Method in brief: as §3
row,SMILES,pEC50
1,COc1ccc2[nH]c3c(c2c1)CCNC31CCN(Cc2cc(F)c(F)cc2F)CC1,6.15

# From ChEMBL document CHEMBL4732073, “1-BENZYLSPIRO[PIPERIDINE-4,1'-PYRIDO[3,4-b]indole] 'co-potentiators' for minimal function CFTR mutants” (Eur J Med Chem, 2021)
